In ChEMBL document CHEMBL1156597, “Structure-activity relationship of kahalalide F synthetic analogues” (J Med Chem, 2008):

Legend:
SK-MEL-28 = experiment: Cytotoxicity against human SK-MEL-28 cells after 48 hrs by SRB assay; type: functional, cell-based; details: Homo sapiens, SK-MEL-28, 48 h; for CC50: read-out: LC50 (the source's name)
Summary of the method: (§1)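 Cells grown in RPMI 1640 with 10% FBS and penicillin/streptomycin at 37 °C and 5% CO₂, trypsinized, then seeded at 5 × 10³/well. After 18 h drug-free attachment, samples in DMSO/EtOH/PBS (0.5:0.5:99) were added for 48 h continuous exposure. Cells were fixed with cold TCA (1 h, 4 °C) and stained with SRB (10 min). Tris-solubilized stain read at 490 nm. Triplicate wells, mean ± SD; GI₅₀ derived.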

[1] = Cytotoxicity against human IGROV-ET cells after 48 hrs by SRB assay; type: functional; details: for CC50: read-out: LC50 (the source's name); summary of the method: as §1
DU-145 = experiment: Cytotoxicity against human DU145 cells after 48 hrs by SRB assay; type: functional, cell-based; details: Homo sapiens, DU-145, 48 h; for CC50: read-out: LC50 (the source's name); summary of the method: as §1
HT-29 = experiment: Cytotoxicity against human HT29 cells after 48 hrs by SRB assay; type: functional, cell-based; details: Homo sapiens, HT-29, 48 h; for CC50: read-out: LC50 (the source's name); summary of the method: as §1
SK-BR-3 = experiment: Cytotoxicity against human SKBR3 cells after 48 hrs by SRB assay; type: functional; details: SK-BR-3, 48 h; for CC50: read-out: LC50 (the source's name); summary of the method: as §1
[2] = Cytotoxicity against human HeLa-APL cells after 48 hrs by SRB assay; type: functional; summary of the method: as §1
LoVo [3] = experiment: Cytotoxicity against human LoVo cells after 48 hrs by SRB assay; type: functional; details: for CC50: read-out: LC50 (the source's name)
HeLa = experiment: Cytotoxicity against human HeLa cells after 48 hrs by SRB assay; type: functional; details: for CC50: read-out: LC50 (the source's name); summary of the method: as §1
PANC-1 = experiment: Cytotoxicity against human PANC1 cells after 48 hrs by SRB assay; type: functional; details: PANC-1, 48 h; for CC50: read-out: LC50 (the source's name); summary of the method: as §1
LoVo [4] = experiment: Cytotoxicity against human doxorubicin resistant LoVo cells after 48 hrs by SRB assay; type: functional; details: for CC50: read-out: LC50 (the source's name); summary of the method: as §1
K562 = experiment: Cytotoxicity against human K562 cells after 48 hrs by SRB assay; type: functional; details: K562, 48 h; for CC50: read-out: LC50 (the source's name); summary of the method: as §1
[5] = Cytotoxicity against human IGROV cells after 48 hrs by SRB assay; type: functional; details: for CC50: read-out: LC50 (the source's name); summary of the method: as §1
A549 = experiment: Cytotoxicity against human A549 cells after 48 hrs by SRB assay; type: functional, cell-based; details: Homo sapiens, A549, 48 h; summary of the method: as §1

SMILES	GI50 (SK-MEL-28; read-out: GI50)	CC50 (SK-MEL-28)	GI50 ([1]; read-out: GI50)	CC50 [1]	GI50 (DU-145; read-out: GI50)	CC50 (DU-145)	CC50 (HT-29)	GI50 (SK-BR-3; read-out: GI50)	CC50 (SK-BR-3)	LC50 (concentration giving 50% net cell kill) [2]	GI50 (LoVo [3])	TGI (LoVo [3])	CC50 (LoVo [3])	CC50 (HeLa)	GI50 (PANC-1)	CC50 (PANC-1)	CC50 (LoVo [4])	CC50 (K562)	CC50 [5]	LC50 (A549)	further results
C/C=C1\NC(=O)[C@H](Cc2ccccc2)NC(=O)[C@@H](C(C)C)NC(=O)[C@@H]([C@H](C)CC)NC(=O)[C@H](NC(=O)[C@H](NC(=O)[C@H](CCCN)NC(=O)[C@H]2CCCN2C(=O)[C@H](NC(=O)[C@@H](NC(=O)[C@H](CCC(N)=O)NC(=O)[C@H](NC(=O)CCCC(C)C)C(C)C)C(C)C)C(C)C)[C@H](C)CC)[C@H](C)OC(=O)[C@H](C(C)C)NC1=O	1170 nM	1170 nM	477 nM	561 nM	913 nM	913 nM	436 nM	151 nM	300 nM	955 nM	258 nM	325 nM	357 nM	946 nM	1740 nM	1740 nM	348 nM	1900 nM	456 nM	1140 nM	TGI (SK-MEL-28): 1170 nM; GI50 [1]: 575 nM; GI50 (DU-145): 913 nM; GI50 (HT-29): 448 nM; TGI (HT-29): 455 nM; TGI (SK-BR-3): 173 nM; TGI (PANC-1): 1740 nM; GI50 (K562): 1900 nM; TGI (K562): 1900 nM; GI50 [5]: 406 nM; GI50 ([5]; read-out: GI50): 357 nM; TGI (A549): 1140 nM; GI50 (A549; read-out: GI50): 1140 nM
C/C=C1\NC(=O)[C@H](Cc2ccc(F)c(F)c2)NC(=O)[C@@H](C(C)C)NC(=O)[C@@H]([C@H](C)CC)NC(=O)[C@H](NC(=O)[C@H](NC(=O)[C@H](CCCN)NC(=O)[C@H]2CCCN2C(=O)[C@H](NC(=O)[C@@H](NC(=O)[C@@H](NC(=O)[C@H](NC(=O)CCCC(C)C)C(C)C)[C@@H](C)O)C(C)C)C(C)C)[C@H](C)CC)[C@H](C)OC(=O)[C@H](C(C)C)NC1=O	128 nM	323 nM	47 nM	515 nM	43 nM	243 nM	90.4 nM	30 nM	134 nM	271 nM	12.8 nM	21.2 nM	25.9 nM	466 nM	575 nM	1650 nM	52.8 nM	1610 nM	156 nM	968 nM	GI50 (SK-MEL-28): 203 nM; TGI [1]: 76.7 nM; GI50 (DU-145): 131 nM; GI50 (HT-29): 30.4 nM; TGI (HT-29): 28.7 nM; GI50 (SK-BR-3): 31.9 nM; GI50 [2]: 155 nM; TGI [2]: 166 nM; GI50 (HeLa): 98.1 nM; TGI (HeLa): 177 nM; TGI (PANC-1): 979 nM; GI50 (LoVo [4]): 18.4 nM; TGI (LoVo [4]): 20.5 nM; GI50 (K562): 732 nM; TGI (K562): 1090 nM; GI50 [5]: 86.8 nM; GI50 ([5]; read-out: GI50): 37.9 nM; GI50 (A549): 293 nM; GI50 (A549; read-out: GI50): 137 nM
C/C=C1\NC(=O)[C@H](Cc2ccc(O)cc2)NC(=O)[C@@H](C(C)C)NC(=O)[C@@H]([C@H](C)CC)NC(=O)[C@H](NC(=O)[C@H](NC(=O)[C@H](CCCN)NC(=O)[C@H]2CCCN2C(=O)[C@H](NC(=O)[C@@H](NC(=O)[C@@H](NC(=O)[C@H](NC(=O)CC[C@@H](C)CC)C(C)C)[C@@H](C)O)C(C)C)C(C)C)[C@H](C)CC)[C@H](C)OC(=O)[C@H](C(C)C)NC1=O	2370 nM	2100 nM		1000 nM		1930 nM	748 nM		184 nM	1980 nM	1830 nM	2310 nM	2690 nM	2100 nM		2020 nM	2170 nM	2700 nM	970 nM	1840 nM	TGI (SK-MEL-28): 3820 nM; GI50 (HeLa): 3620 nM; TGI (HeLa): 4340 nM; GI50 (LoVo [4]): 1030 nM; TGI (LoVo [4]): 1720 nM; GI50 (K562): 4920 nM; TGI (K562): 4300 nM
C/C=C1\NC(=O)[C@@H]2C[C@@H]3CCCC[C@@H]3N2C(=O)[C@@H](C(C)C)NC(=O)[C@@H]([C@H](C)CC)NC(=O)[C@H](NC(=O)[C@H](NC(=O)[C@H](CCCN)NC(=O)[C@H]2CCCN2C(=O)[C@H](NC(=O)[C@@H](NC(=O)[C@@H](NC(=O)[C@H](NC(=O)CC[C@@H](C)CC)C(C)C)[C@@H](C)O)C(C)C)C(C)C)[C@H](C)CC)[C@H](C)OC(=O)[C@H](C(C)C)NC1=O	1150 nM	1120 nM	1590 nM	507 nM	1460 nM	1070 nM	677 nM	700 nM	138 nM	1000 nM	1210 nM	1920 nM	2420 nM	1050 nM	2580 nM	2000 nM	527 nM	2670 nM	582 nM	1070 nM	TGI (SK-MEL-28): 1140 nM; GI50 [1]: 827 nM; TGI (DU-145): 1250 nM; TGI (SK-BR-3): 887 nM; GI50 [2]: 1260 nM; TGI [2]: 1120 nM; GI50 (HeLa): 1560 nM; TGI (HeLa): 1270 nM; TGI (PANC-1): 3670 nM; GI50 (LoVo [4]): 358 nM; TGI (LoVo [4]): 433 nM; GI50 (K562): 4750 nM; TGI (K562): 4040 nM; GI50 [5]: 871 nM; GI50 ([5]; read-out: GI50): 1820 nM; TGI (A549): 1250 nM; GI50 (A549; read-out: GI50): 1460 nM
C/C=C1\NC(=O)[C@H](Cc2ccc(Cl)c(Cl)c2)NC(=O)[C@@H](C(C)C)NC(=O)[C@@H]([C@H](C)CC)NC(=O)[C@H](NC(=O)[C@H](NC(=O)[C@H](CCCN)NC(=O)[C@H]2CCCN2C(=O)[C@H](NC(=O)[C@@H](NC(=O)[C@@H](NC(=O)[C@H](NC(=O)CC[C@@H](C)CC)C(C)C)[C@@H](C)O)C(C)C)C(C)C)[C@H](C)CC)[C@H](C)OC(=O)[C@H](C(C)C)NC1=O	587 nM	1210 nM	246 nM	539 nM	266 nM	734 nM	201 nM	283 nM	1030 nM	1140 nM	426 nM	451 nM	319 nM	1100 nM	2090 nM	1810 nM	134 nM	1850 nM	567 nM	6270 nM	GI50 (SK-MEL-28): 852 nM; GI50 [1]: 379 nM; GI50 (DU-145): 370 nM; TGI (SK-BR-3): 368 nM; GI50 [2]: 1020 nM; TGI [2]: 1080 nM; GI50 (HeLa): 493 nM; TGI (HeLa): 813 nM; TGI (PANC-1): 1950 nM; GI50 (LoVo [4]): 299 nM; TGI (LoVo [4]): 248 nM; GI50 [5]: 329 nM; GI50 ([5]; read-out: GI50): 383 nM; GI50 (A549): 206 nM; GI50 (A549; read-out: GI50): 110 nM
